The test system of data set [1] is gastric cancer cells. The settings on record: preclinical studies; cited from earlier work.
Data set [2] deals with CDT1. The data set is described as follows: CDT1 immunohistochemistry in endoscopic tumor biopsies. Type of data set: in vivo, human. The procedure, abridged: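 Endoscopic tumor biopsies from gastric cancer patients, taken at screening and on day 2 after a single lead-in dose of pevonedistat given alone on day 1. Formalin-fixed paraffin-embedded sections stained by immunohistochemistry with a monoclonal anti-CDT1 antibody. Read-out is CDT1-positive cells.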

Data set [3] deals with patients with unresectable advanced or recurrent gastric cancer (AGC). In words: Dose-finding cohort. The class given is in vivo, human. The settings on record: in combination with CapeOX. The method, boiled down:
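Open-label multicenter phase I with standard 3 + 3 escalation. Pevonedistat dose levels were 20, 15 and 10 mg/m2. There was a single-agent lead-in dose on day 1, then a 7-day interval. Each 3-week cycle gave oxaliplatin 130 mg/m2 on day 1, oral capecitabine 1000 mg/m2/day twice daily about 12 h apart for 14 days, and pevonedistat on days 1, 3 and 5. The DLT window ran from the first lead-in dose to day 35 or the start of cycle 2, whichever came first. The RD also weighed adverse events in later cycles.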

The conditions of data set [4]: Phase II trials for other cancers; cited from earlier work.
Data set [5] has as its system AGC. To be noted: cited from earlier work.
Setting [6] is: third-line or later treatment of AGC.
The mark [7] stands for this setting: after failure of ≥ 2 chemotherapy regimens, pivotal Phase III trials.

Where two headings read alike, the source gives them in different places. Some results are limits rather than exact numbers.

As to `NS(=O)(=O)OC[C@@H]1C[C@@H](n2ccc3c(N[C@H]4CCc5ccccc54)ncnc32)C[C@@H]1O` [Pevonedistat], in data set [1], the “Growth of gastric cancer cells” value is reported as “significantly suppresses the growth”. Also, in data set [2] (in vivo), the “Cullin–RING ligase substrates NRF2 and CDT1 in post-treatment tumor biopsies” value is “increase”; the “Pevonedistat-NEDD8 adduct in post-treatment tumor biopsies” value is “presence”. Moreover, in data set [2] (post-treatment tumor biopsy), the “Patients with increased CDT1 expression” value stood at 75%. For the same compound, in data set [3], the “Maximum tolerated dose of pevonedistat” value came out at 15 mg/m^2. Further, the “Recommended dose (RD) of pevonedistat” value in data set [3] (days 1, 3, 5 of a 3-week cycle) came out at 15 mg/m^2. Further, the “RD of pevonedistat combined with chemotherapy” value in data set [4] is 20–25 mg/m^2.

In the case of `CCc1c2c(nc3ccc(OC(=O)N4CCC(N5CCCCC5)CC4)cc13)-c1cc3c(c(=O)n1C2)COC(=O)[C@]3(O)CC` [irinotecan], in data set [5] (setting [6]), the “Patients experiencing disease progression as their best response” value was “more than 50%” and the Response rates result is given as “around 10%”.

For the compound Nivolumab, the Response rates is not above 10% in data set [5] (setting [7]) and “around 10%” in data set [5] (setting [6]). Further, in data set [5] (setting [6]), the “Patients experiencing disease progression as their best response” value is “more than 50%”.

For the compound trifluridine/tipiracil, the Response rates in data set [5] (setting [7]) is not above 10%; in data set [5] (setting [6]), “around 10%”. Also, the “Patients experiencing disease progression as their best response” value in data set [5] (setting [6]) is listed as “more than 50%”.

The record behind these values is paper PMC12780242 (Scientific Reports, 2025).
